Published values from different studies.
Each line is one published result; the experiments were not run side by side.

Cn1cc(-c2ccc(S(=O)(=O)[C@@H]3C[C@@H](C(=O)NC4(C#N)CC4)N(C(=O)C4(C(F)(F)F)CC4)C3)c(C(F)(F)F)c2)cn1  Tmax (human; plasma; oral; 100 mg; single dose, fasted, healthy volunteers): 4 h
CC(C)(Sc1ccncc1-c1ccc(C#N)c2ccccc12)C(=O)O  Tmax (male human; plasma; oral; 10 mg; multiple doses, once daily): 1 h
CCc1nc(C(N)=O)c(Nc2ccc(N3CCC(N4CCN(C)CC4)CC3)c(OC)c2)nc1NC1CCOCC1  Tmax (human; plasma; oral; 40 mg; multiple doses, patients): 4.01 h
c1cnc2ccc(Nc3nc(NC4CC4)c4nc[nH]c4n3)cc2c1  Tmax (human; plasma; oral; 50 mg/m²; patients): 5 h
C=CC(=O)N(C)CCOc1c(N)ncnc1-c1cc(F)cc(NC(=O)c2ccc(C3CC3)cc2F)c1C  Tmax (human; blood; oral; 5 mg; single dose, healthy volunteers): 0.52 h
COc1cc(N2CCC(N3CCN(C)CC3)CC2)ccc1Nc1ncnc(Nc2ccccc2S(=O)(=O)C(C)C)n1  Tmax (human; plasma; oral; 50 mg; multiple doses, patients): 2.99 h
C[C@@]1(c2cc(NC(=O)c3ccc(C#N)cn3)ccc2F)C=CSC(N)=N1  Tmax (human; plasma; oral; 1 mg; single dose): 0.89 h
CC(C)n1cc(C#N)c2cc(-n3cc(C(=O)O)cn3)ccc21  Tmax (human; plasma; oral; 100 mg; multiple doses, once daily, steady state): 2.5 h
C[C@@H](Nc1cc(F)cc(F)c1)c1cc(C(=O)N(C)C)cc2c(=O)cc(N3CCOCC3)oc12  Tmax (human; plasma; oral; 60 mg; single dose, patients): 1.27 h
CO[C@@H]1[C@H](OC(=O)N2CC(CCN3CCOCC3)C2)CC[C@]2(CO2)[C@H]1[C@@]1(C)O[C@@H]1CC=C(C)C  Tmax (human; plasma; subcutaneous; 3.6 mg; single dose, healthy volunteers): 0.25 h
O=C(Nc1c(Cl)cncc1Cl)c1ccc(OC(F)F)c(OCC2CC2)c1  Tmax (human; plasma; oral; 0.375 mg; single dose): 0.5 h
CCc1nc2c(C)cc(N3CCN(CC(=O)N4CC(O)C4)CC3)cn2c1N(C)c1nc(-c2ccc(F)cc2)c(C#N)s1  Tmax (human; plasma; oral; 20 mg; fed, healthy volunteers): 1 h
COc1ccc([C@@H]2CN(C(=O)[C@@H](O)CO)C[C@@]2(C)[C@@H](C)O)cc1OC1CN(c2ccc(C)cn2)C1  Tmax (human; plasma; oral; 0.5 mg; single dose, healthy volunteers): 1.5 h
Cc1nc(NC(=O)N2CCC[C@H]2C(N)=O)sc1-c1ccnc(C(C)(C)C(F)(F)F)c1  Tmax (human; plasma; oral; 350 mg; patients): 1.77 h
C#C[C@]1(COP(=O)(O)OP(=O)(O)OP(=O)(O)O)O[C@@H](n2cnc3c(N)nc(F)nc32)C[C@@H]1O  Tmax (human; plasma; oral; 30 mg; single dose): 24 h
CCO[C@H]1CCN(Cc2c(OC)cc(C)c3[nH]ccc23)[C@H](c2ccc(C(=O)O)cc2)C1  Tmax (human; plasma; oral; 25 mg; multiple doses, twice daily, patients): 2 h
NS(=O)(=O)NCCNc1nonc1C(=NO)Nc1ccc(F)c(Br)c1  Tmax (human; plasma; oral; 300 mg; multiple doses, twice daily, steady state, patients): 2 h
CC(C)(O)c1ccccc1-c1ccc2[nH]c(/C=C/c3ccc(C(F)(F)F)cc3)nc2c1  Tmax (male human; plasma; oral; 225 mg; single dose, fasted): 2.02 h
CS(=O)(=O)CCC#N  Tmax (human; plasma; oral; 100 mg; single dose, fasted): 2 h
